# Data: ChEMBL document CHEMBL4118181, “Investigations on small molecule inhibitors targeting the histone H3K4 tri-methyllysine binding PHD-finger of JmjC histone demethylases” (Bioorg Med Chem, 2018)
# Calls of active or inactive are those of the source. No cut-off for these calls is given here.
# What was measured:
# [1] = molecular target: T1, Lysine-specific demethylase 7A (Homo sapiens) (UniProt Q6ZMT4); assay: Inhibition of KDM7A (PHD-JmjC) (unknown origin) demethylation activity at 100 uM preincubated for 10 mins followed by H3(1-15)K9me2 peptide substrate addition by MALDI-TOF-MS analysis
# T1 sequence (whole entry): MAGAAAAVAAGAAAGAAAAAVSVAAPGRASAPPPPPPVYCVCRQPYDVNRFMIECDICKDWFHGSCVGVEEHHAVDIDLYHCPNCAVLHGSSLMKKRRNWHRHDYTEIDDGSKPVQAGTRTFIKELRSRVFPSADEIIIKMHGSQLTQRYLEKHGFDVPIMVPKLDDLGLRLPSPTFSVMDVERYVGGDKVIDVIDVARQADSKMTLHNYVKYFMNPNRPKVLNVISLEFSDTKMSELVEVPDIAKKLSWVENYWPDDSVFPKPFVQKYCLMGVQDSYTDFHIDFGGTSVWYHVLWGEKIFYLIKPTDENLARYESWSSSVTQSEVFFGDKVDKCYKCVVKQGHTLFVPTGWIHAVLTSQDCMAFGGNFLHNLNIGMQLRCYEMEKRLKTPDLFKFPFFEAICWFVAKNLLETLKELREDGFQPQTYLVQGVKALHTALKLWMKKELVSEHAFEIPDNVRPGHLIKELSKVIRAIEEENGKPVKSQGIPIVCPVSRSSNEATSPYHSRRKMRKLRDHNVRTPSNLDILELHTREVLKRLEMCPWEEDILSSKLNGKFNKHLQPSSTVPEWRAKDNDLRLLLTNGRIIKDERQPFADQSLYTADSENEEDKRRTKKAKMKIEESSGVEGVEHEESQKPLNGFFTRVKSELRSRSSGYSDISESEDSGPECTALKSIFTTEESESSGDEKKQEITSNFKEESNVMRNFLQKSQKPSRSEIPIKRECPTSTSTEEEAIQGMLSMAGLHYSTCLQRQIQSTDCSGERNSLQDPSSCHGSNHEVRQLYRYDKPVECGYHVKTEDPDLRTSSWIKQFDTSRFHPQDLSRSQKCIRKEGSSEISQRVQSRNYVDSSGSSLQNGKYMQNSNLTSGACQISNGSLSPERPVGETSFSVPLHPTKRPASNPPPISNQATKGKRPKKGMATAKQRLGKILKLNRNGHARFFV
# [2] = molecular target: Histone lysine demethylase PHF8 (Homo sapiens) (UniProt Q9UPP1); assay: Displacement of C-terminally biotinylated-H3K4me3 (1 to 21 residues) peptide from KDM7B (PHD-JmjC) (unknown origin) at 100 uM preincubated for 15 mins followed by peptide addition measured after 1 hr by luminescence-based AlphaScreen assay
# Histone lysine demethylase PHF8 (Homo sapiens), sequence (Q9UPP1 whole entry, the tested form may be a part): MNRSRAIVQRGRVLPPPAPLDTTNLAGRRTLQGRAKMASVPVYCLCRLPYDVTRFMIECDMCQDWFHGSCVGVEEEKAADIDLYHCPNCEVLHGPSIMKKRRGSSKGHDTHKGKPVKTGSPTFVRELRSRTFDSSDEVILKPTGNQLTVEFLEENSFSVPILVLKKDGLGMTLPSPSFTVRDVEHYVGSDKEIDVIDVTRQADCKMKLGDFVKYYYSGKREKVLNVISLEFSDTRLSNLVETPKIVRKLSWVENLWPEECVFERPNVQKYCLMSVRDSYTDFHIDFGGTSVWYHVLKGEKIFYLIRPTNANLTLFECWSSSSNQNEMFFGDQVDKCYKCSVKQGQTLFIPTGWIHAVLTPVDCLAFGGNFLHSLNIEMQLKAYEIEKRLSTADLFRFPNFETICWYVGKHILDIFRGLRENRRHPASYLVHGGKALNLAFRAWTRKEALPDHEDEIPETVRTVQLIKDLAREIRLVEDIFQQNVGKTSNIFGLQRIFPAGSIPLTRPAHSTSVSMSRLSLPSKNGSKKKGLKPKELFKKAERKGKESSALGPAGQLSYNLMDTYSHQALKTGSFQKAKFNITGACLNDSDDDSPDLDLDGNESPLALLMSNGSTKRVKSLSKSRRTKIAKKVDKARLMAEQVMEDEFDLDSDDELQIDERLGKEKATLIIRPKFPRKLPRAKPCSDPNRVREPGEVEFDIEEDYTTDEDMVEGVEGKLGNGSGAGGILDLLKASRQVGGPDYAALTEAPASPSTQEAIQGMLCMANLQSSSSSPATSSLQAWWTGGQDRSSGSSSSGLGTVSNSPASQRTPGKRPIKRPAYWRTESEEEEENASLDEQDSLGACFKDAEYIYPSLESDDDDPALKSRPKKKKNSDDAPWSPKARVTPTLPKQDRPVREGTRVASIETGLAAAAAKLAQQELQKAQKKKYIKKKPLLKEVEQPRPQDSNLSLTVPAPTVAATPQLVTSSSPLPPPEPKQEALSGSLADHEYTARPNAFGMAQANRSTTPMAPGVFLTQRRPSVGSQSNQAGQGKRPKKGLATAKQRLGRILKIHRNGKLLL
# [3] = molecular target: T1, Lysine-specific demethylase 7A (Homo sapiens); assay: Displacement of C-terminally biotinylated-H3K4me3 (1 to 21 residues) peptide from KDM7A (PHD-JmjC) (unknown origin) at 100 uM preincubated for 15 mins followed by peptide addition measured after 1 hr by luminescence-based AlphaScreen assay
# [4] = molecular target: Lysine-specific demethylase 5A (Homo sapiens) (UniProt P29375); assay: Substrate activity at KDM5A (L88 to G353 residues) ARID/PHD1/2/3 deletion mutant (unknown origin) demethylation activity assessed as formaldehyde production measured every 30 seconds over 25 mins in absence of H3K4me3
# Lysine-specific demethylase 5A (Homo sapiens), sequence (P29375 whole entry, the tested form may be a part): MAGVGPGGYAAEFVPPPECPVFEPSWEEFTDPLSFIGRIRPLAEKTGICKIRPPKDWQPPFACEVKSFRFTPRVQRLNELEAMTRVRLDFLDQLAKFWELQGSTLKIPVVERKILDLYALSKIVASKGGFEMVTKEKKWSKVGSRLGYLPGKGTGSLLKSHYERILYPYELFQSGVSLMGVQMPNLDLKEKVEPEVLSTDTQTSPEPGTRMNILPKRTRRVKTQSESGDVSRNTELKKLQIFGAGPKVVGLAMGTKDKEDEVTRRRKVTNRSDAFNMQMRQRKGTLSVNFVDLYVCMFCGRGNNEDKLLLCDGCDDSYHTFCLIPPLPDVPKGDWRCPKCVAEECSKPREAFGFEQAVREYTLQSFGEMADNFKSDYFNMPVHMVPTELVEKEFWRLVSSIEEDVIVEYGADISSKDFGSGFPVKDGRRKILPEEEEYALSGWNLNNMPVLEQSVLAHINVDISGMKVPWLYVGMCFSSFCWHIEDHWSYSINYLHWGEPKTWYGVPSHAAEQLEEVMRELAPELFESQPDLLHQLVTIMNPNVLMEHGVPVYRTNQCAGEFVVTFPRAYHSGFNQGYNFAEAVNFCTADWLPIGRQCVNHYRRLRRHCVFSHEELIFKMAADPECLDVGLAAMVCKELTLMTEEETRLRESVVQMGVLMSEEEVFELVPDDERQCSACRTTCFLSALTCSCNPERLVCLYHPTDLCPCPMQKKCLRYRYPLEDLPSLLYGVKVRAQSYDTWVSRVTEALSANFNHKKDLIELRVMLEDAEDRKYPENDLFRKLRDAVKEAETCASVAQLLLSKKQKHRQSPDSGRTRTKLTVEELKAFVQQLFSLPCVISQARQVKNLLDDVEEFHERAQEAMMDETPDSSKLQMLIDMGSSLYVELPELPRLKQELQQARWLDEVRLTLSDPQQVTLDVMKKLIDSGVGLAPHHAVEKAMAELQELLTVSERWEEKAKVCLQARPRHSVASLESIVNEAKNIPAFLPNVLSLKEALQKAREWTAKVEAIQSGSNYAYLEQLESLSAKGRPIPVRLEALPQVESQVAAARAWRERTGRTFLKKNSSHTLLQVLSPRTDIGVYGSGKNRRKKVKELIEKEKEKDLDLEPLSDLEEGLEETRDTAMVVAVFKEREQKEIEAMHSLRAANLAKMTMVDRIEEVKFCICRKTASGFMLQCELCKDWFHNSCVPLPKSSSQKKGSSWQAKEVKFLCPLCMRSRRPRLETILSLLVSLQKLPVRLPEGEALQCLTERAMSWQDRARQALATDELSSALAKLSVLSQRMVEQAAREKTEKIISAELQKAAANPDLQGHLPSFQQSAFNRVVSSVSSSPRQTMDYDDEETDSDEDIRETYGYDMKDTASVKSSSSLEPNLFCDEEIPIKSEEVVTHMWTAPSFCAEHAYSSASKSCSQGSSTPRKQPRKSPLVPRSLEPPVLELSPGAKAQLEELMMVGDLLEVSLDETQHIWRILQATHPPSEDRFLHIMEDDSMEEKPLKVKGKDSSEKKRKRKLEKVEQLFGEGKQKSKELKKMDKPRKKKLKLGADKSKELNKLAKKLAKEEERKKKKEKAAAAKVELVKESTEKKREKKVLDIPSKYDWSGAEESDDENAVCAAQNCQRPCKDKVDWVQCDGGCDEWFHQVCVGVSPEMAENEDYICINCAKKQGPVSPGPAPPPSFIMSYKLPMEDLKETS
# [5] = molecular target: Lysine-specific demethylase 5A (Homo sapiens) (UniProt P29375); assay: Mixed type inhibition of KDM5A (L88 to G353 residues) ARID/PHD1/2/3 deletion mutant (unknown origin) demethylation activity using H3(1-21)K4me3 peptide as substrate measured every 30 seconds over 25 mins by formaldehyde dehydrogenase coupled activity assay based Lineweaver-Burk plot analysis
# Outline: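 FDH enzyme-coupled fluorescence assay of KDM5A_c2 demethylation, with formaldehyde production as the read-out. Kinetic analysis is made against the H3K4me3 substrate, and α and Ki are derived to assign the inhibition mode.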
SMILES,inhibition [1] [%],inhibition [2],inhibition [3],Activity [4],inhibition [5]
CCCCc1oc2ccccc2c1C(=O)c1cc(I)c(OCCC[N+](C)(C)C)c(I)c1,100,inactive,,,
CCCCc1oc2ccccc2c1C(=O)c1ccc(OCCCN(C)C)cc1,100,inactive,,,
Cc1oc2ccccc2c1C(=O)c1ccc(OCCC[N+](C)(C)C)cc1,100,,,,
CCCCc1oc2ccccc2c1C(=O)c1cc(I)c(OCC[N+](C)(C)C)c(I)c1,17,inactive,inactive,,
CCCCc1oc2ccccc2c1C(=O)c1ccc(OCCC[N+](C)(C)C)cc1,100,,,inactive,Active
